Results reported in ChEMBL document CHEMBL4765251, “Efficient identification of novel anti-glioma lead compounds by machine learning models” (Eur J Med Chem, 2020).
Active and inactive are the calls of the source. The calls are words filed in the database; no cut-off is given here.

Legend:
[1] = Selectivity index, ratio of CC50 for Wistar rat astrocytes to EC50 for human U-251 MG cells
Procedure, shortened: (§1)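 Selectivity index is astrocyte CC50 divided by the glioma-line EC50, both from 72 h SRB assays. No index is given when astrocyte cytotoxicity could not be calculated at the highest concentration tested.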

[2] = Selectivity index, ratio of CC50 for Wistar rat astrocytes to EC50 for rat C6 cells; procedure, shortened: as §1
[3] = Cytotoxicity against Wistar rat astrocytes assessed as cell growth inhibition measured after 72 hrs by SRB assay; format: cell-based, Astrocyte
Procedure, shortened: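 Primary astrocytes taken from the cortex of 2-day-old Wistar rats by mechanical dissociation, grown on poly-L-lysine in high-glucose DMEM and treated at 90% confluence (12-15 days). Exposed to 0.1-100 µM for 72 h, then SRB assay with absorbance read at 510 nm against DMSO controls. Mean ± SD of three independent assays.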

U-87 MG = test: Antiproliferative activity against human U87MG cells assessed as cell growth inhibition measured after 72 hrs by SRB assay; format: functional, cell-based, U-87MG ATCC
Procedure, shortened: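 U87MG human glioma cells grown in DMEM with 10% FBS at 37 °C, used up to 30 passages and treated at 40-50% confluence. Exposed to 0.1-100 µM for 72 h, with DMSO at most 0.1% final. TCA-fixed, stained with SRB, dye solubilized in Tris pH 10.5, read at 510 nm, expressed as % of DMSO controls. Mean ± SD of three independent assays.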

U-251 = test: Antiproliferative activity against human U251MG cells assessed as cell growth inhibition measured after 72 hrs by SRB assay; format: functional, cell-based; settings: U-251, 72 h
C6 [4] = test: Antiproliferative activity against rat C6 cells assessed as cell growth inhibition measured after 72 hrs by SRB assay; format: functional, cell-based; settings: C6, 72 h
[5] = Selectivity index, ratio of CC50 for Wistar rat astrocytes to EC50 for human U87MG cells; procedure, shortened: as §1
Rattus norvegicus [6] = species on record: Rattus norvegicus; test: Inhibition of TrxR in rat liver assessed as reduction in TNB formation using DTNB and NADPH as substrate at 100 uM preincubated with enzyme for 15 mins followed by NADPH addition by absorbance based analysis; format: tissue-based
Procedure, shortened: (§2)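 TrxR activity was measured at 37 °C in 100 mM potassium phosphate pH 7.0 with 2 mg/mL DTNB and 0.01 mg/mL enzyme. Enzyme was preincubated for 15 min with compound or DMSO, then the reaction was started with 0.2 mg/mL NADPH. TNB formation was followed at 412 nm (ε 13.6 mM-1 cm-1). Assays were run in duplicate, with enzyme-free blanks subtracted.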

C6 [7] = test: Antiproliferative activity against rat C6 cells assessed as cell growth inhibition measured after 72 hrs in presence of 0.0001 to 0.001% Triton X-100 by SRB assay; format: functional, cell-based
Procedure, shortened: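 Rat C6 glioma cells were incubated for 72 h in medium with no detergent or with 0.0001% or 0.001% Triton X-100, as a check for aggregation-based cytotoxicity. Viability was read by SRB assay and an EC50 was derived from concentration-response curves. Mean ± SD of three independent assays.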

[8] = (§3) Inhibition of TrxR in rat liver assessed as reduction in TNB formation using DTNB and NADPH as substrate preincubated with enzyme for 15 mins followed by NADPH addition by absorbance based analysis; format: tissue-based; procedure, shortened: as §2
Rattus norvegicus [9] = species on record: Rattus norvegicus; test: as §3; format: tissue-based; procedure, shortened: as §2
C6 [10] = test: Antiproliferative activity against rat C6 cells assessed as cell growth inhibition preincubated with NAC for 1 hr prior to compound challenge and measured after 72 hrs by SRB assay; format: functional, cell-based
Procedure, shortened: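 C6 cells were pretreated with 2 mM N-acetylcysteine for 1 h, then exposed to compound for 72 h. Viability was measured by SRB assay relative to DMSO-treated controls. Auranofin served as the reference thiol-reactive control.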

GL261 [11] = test: Antitumor activity against C57BL/6 mouse GL261 cells xenografted in C57BL/6 mouse assessed as reduction in tumor volume at 10 to 100 mg/kg, po administered via gavage once daily for 10 days starting from 7 days post tumor cell inoculation and measured on day 17; format: functional, organism-based; settings: dose 10-100 mg/kg/day, time 10.0 day
Procedure, shortened: (§4)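 GL261 cells (5x10^4 in 2 µL DMEM) were injected into the right hemisphere of 60-day-old male and female C57BL/6 mice (17-25 g) under ketamine/xylazine. From day 7, mice received compound once daily for 10 days (n=9 per group), by gavage (200 µL) or ip (100 µL). Vehicle was 0.9% saline with 10% DMSO and 0.3% Tween-80. Tumor volume was taken as the summed segmented areas of three H&E coronal sections.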

[12] = Antitumor activity against C57BL/6 mouse GL261 cells xenografted in C57BL/6 mouse assessed as reduction in tumor volume at 100 mg/kg, ip administered once daily for 10 days starting from 7 days post tumor cell inoculation and measured on day 17; format: functional; settings: C57BL/6, GL261, ip, 240 h, time 10 day; procedure, shortened: as §4
[13] = Toxicity in C57BL/6 mouse xenografted with C57BL/6 mouse GL261 cells assessed as mortality at 100 mg/kg, ip administered once daily for 10 days starting from 7 days post tumor cell inoculation; format: organism-based; settings: in vivo, 240 h, dose 100 mg/kg/day, time 10 day
Procedure, shortened: (§5)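 Orthotopic model: 5x10^4 GL261 cells in 2 µL serum-free DMEM injected into the right hemisphere of 60-day-old male and female C57BL/6 mice (17-25 g) under ketamine/xylazine. Treatment began 7 days later, n=9 per group. Compound was given in 0.9% saline with 10% DMSO and 0.3% Tween-80, as 100 µL ip or 200 µL by gavage. Body weight change (final minus initial) and mortality were monitored.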

[14] = Toxicity in C57BL/6 mouse xenografted with C57BL/6 mouse GL261 cells assessed as mortality at 100 mg/kg, po administered via gavage once daily for 10 days starting from 7 days post tumor cell inoculation; format: organism-based; settings: in vivo, 240 h, dose 100 mg/kg/day, time 10 day; procedure, shortened: as §5
[15] = Toxicity in C57BL/6 mouse xenografted with C57BL/6 mouse GL261 cells at 100 mg/kg, ip administered once daily for 10 days starting from 7 days post tumor cell inoculation; format: organism-based; settings: in vivo, 240 h, dose 100 mg/kg/day, time 10 day; procedure, shortened: as §5
[16] = Toxicity in C57BL/6 mouse xenografted with C57BL/6 mouse GL261 cells at 100 mg/kg, po administered via gavage once daily for 10 days starting from 7 days post tumor cell inoculation; format: organism-based; settings: in vivo, 240 h, dose 100 mg/kg/day, time 10 day; procedure, shortened: as §5
[17] = Toxicity in C57BL/6 mouse xenografted with C57BL/6 mouse GL261 cells assessed as body weight at 100 mg/kg, ip administered once daily for 10 days starting from 7 days post tumor cell inoculation; format: organism-based; settings: in vivo, 240 h, dose 100 mg/kg/day, time 10 day; procedure, shortened: as §5
[18] = Toxicity in C57BL/6 mouse xenografted with C57BL/6 mouse GL261 cells assessed as body weight at 100 mg/kg, po administered via gavage once daily for 10 days starting from 7 days post tumor cell inoculation; format: organism-based; settings: in vivo, 240 h, dose 100 mg/kg/day, time 10 day; procedure, shortened: as §5
[19] = Hepatotoxicity in C57BL/6 mouse xenografted with C57BL/6 mouse GL261 cells assessed as serum ALT level at 100 mg/kg, po or ip administered once daily for 10 days starting from 7 days post tumor cell inoculation and measured on day 17 (reference value: 7.6 +/- 4.2 U/L); format: toxicity, organism-based; settings: in vivo, 240 h, dose 100 mg/kg/day, time 10 day
[20] = Hepatotoxicity in C57BL/6 mouse xenografted with C57BL/6 mouse GL261 cells assessed as serum ALP level at 100 mg/kg, po or ip administered once daily for 10 days starting from 7 days post tumor cell inoculation and measured on day 17 (reference value: 19.1 +/- 8.9 U/L); format: toxicity, organism-based; settings: in vivo, 240 h, dose 100 mg/kg/day, time 10 day
[21] = Nephrotoxicity in C57BL/6 mouse xenografted with C57BL/6 mouse GL261 cells assessed as serum creatinine level at 100 mg/kg, po or ip administered once daily for 10 days starting from 7 days post tumor cell inoculation and measured on day 17 (reference value: 0.4 +/- 0.3 mg/dl); format: toxicity, organism-based; settings: in vivo, 240 h, dose 100 mg/kg/day, time 10 day
[22] = Hematological toxicity in C57BL/6 mouse xenografted with C57BL/6 mouse GL261 cells assessed as blood glucose level at 100 mg/kg, po or ip administered once daily for 10 days starting from 7 days post tumor cell inoculation and measured on day 17 (reference value: 108 +/- 13 mg/dl); format: organism-based; settings: in vivo, 240 h, dose 100 mg/kg/day, time 10 day
[23] = Hematological toxicity in C57BL/6 mouse xenografted with C57BL/6 mouse GL261 cells assessed as WBC level in blood at 100 mg/kg, po or ip administered once daily for 10 days starting from 7 days post tumor cell inoculation and measured on day 17 (reference value: 8.6 +/- 1.6x10^3/uL); format: organism-based; settings: in vivo, 240 h, dose 100 mg/kg/day, time 10 day
[24] = Hematological toxicity in C57BL/6 mouse xenografted with C57BL/6 mouse GL261 cells assessed as hematocrit level in blood at 100 mg/kg, po or ip administered once daily for 10 days starting from 7 days post tumor cell inoculation and measured on day 17 (reference value: 44.5 +/- 1.8%); format: organism-based; settings: in vivo, 240 h, dose 100 mg/kg/day, time 10 day
GL261 [25] = test: Antitumor activity against C57BL/6 mouse GL261 cells xenografted in C57BL/6 mouse assessed as reduction in tumor volume at 20 mg/kg, po administered via gavage once daily for 10 days starting from 7 days post tumor cell inoculation and measured on day 17; format: functional, organism-based; settings: dose 20.0 mg/kg/day, time 10.0 day
GL261 [26] = test: Antitumor activity against C57BL/6 mouse GL261 cells xenografted in C57BL/6 mouse assessed as reduction in tumor volume at 20 mg/kg, ip administered once daily for 10 days starting from 7 days post tumor cell inoculation and measured on day 17; format: functional, organism-based; settings: dose 20.0 mg/kg/day, time 10.0 day
Astrocyte = test: Cytotoxicity against Wistar rat astrocytes assessed as cell growth inhibition at 100 uM measured after 72 hrs by SRB assay; format: cell-based

Row | SMILES | Ratio CC50/EC50 [1] | Ratio CC50/EC50 [2] | CC50 at 72 h [3] | EC50 (U-87 MG) | EC50 (U-251) | EC50 (C6 [4]) | Ratio CC50/EC50 [5] | inhibition (Rattus norvegicus [6]) | Activity (C6 [7]) | Activity (C6 [10]) | Activity (GL261 [11]) | Activity [13] | Activity [14] | Activity [15] | Activity [16] | Activity [17] | Activity [18] | Activity [19] | Activity [20] | Activity [21] | also measured
1 | Cc1cccc(C(=O)/C=C/c2ccc([N+](=O)[O-])o2)c1 | 22.7 | 24.8 | 52.2 µM | 3.3 µM | 2.3 µM | 2.1 µM | 15.8 | 95.2% | Active | inactive | inactive | Non-Toxic | Non-Toxic | Non-Toxic | Non-Toxic | Non-Toxic | Non-Toxic | 6.2 U/L | 20.3 U/L | 0.4 mg/dL | IC50 [8]: 25 µM; inhibition (Rattus norvegicus [9]): Dose-dependent effect; inhibition in vivo at 100 mg/kg/day [12]: 43.8%; Activity [22]: 108 mg/dL; Activity [23]: 8.4 10^3 /uL; Activity [24]: 46%
2 | O=C(/C=C/c1ccc([N+](=O)[O-])o1)c1cccc(Br)c1 | 6.1 | 25.4 | 35.6 µM | 6.8 µM | 5.8 µM | 1.4 µM | 5.2 | 78.7% | Active | inactive | inactive | Non-Toxic | Non-Toxic | Non-Toxic | Non-Toxic | Non-Toxic | Non-Toxic | 9.9 U/L | 20.6 U/L | 0.5 mg/dL | inhibition in vivo at 100 mg/kg/day [12]: 41.3%; Activity [22]: 109 mg/dL; Activity [23]: 9.2 10^3 /uL; Activity [24]: 45.3%
3 | CCCCc1ccc(C(=O)/C=C/c2ccc([N+](=O)[O-])o2)cc1 | 10.6 | 24.2 | 41.2 µM | 5.8 µM | 3.9 µM | 1.7 µM | 7.1 | 80.7% | Active | inactive | inactive | Non-Toxic | Non-Toxic | Non-Toxic | Non-Toxic | Non-Toxic | Non-Toxic | 19.8 U/L | 22.2 U/L | 0.3 mg/dL | IC50 [8]: 25 µM; inhibition (Rattus norvegicus [9]): Dose-dependent effect; Activity [22]: 94 mg/dL; Activity [23]: 9.5 10^3 /uL; Activity [24]: 45.5%
4 | Cn1nnc2c(C(N)=O)ncn2c1=O [TEMOZOLOMIDE] | – | – | – | > 200 µM | > 200 µM | 60.5 µM | – | – | – | – | – | – | – | – | – | – | – | – | – | – | Activity (GL261 [25]): inactive; Activity (GL261 [26]): Active; Activity (Astrocyte): Non-Toxic
